# Measured values published in ChEMBL document CHEMBL5058577, “EUbOPEN Chemogenomics Library 2 (Multiplex)” (2022).
# System: HEK-293T
# Experiment: Multiplex assay against HEK293T
# Type: toxicity, cell-based
# Conditions: human
# In short: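 Cells were classed with CellPathfinder machine-learning gating, first as Hoechst high-intensity objects or normal cells, then (normal cells) as healthy, pyknosed or fragmented nuclei, and finally (pyknosed cells) as mitotic or apoptotic. Staining of live cells at seeding used Hoechst33342, BioTracker Green Microtubule Cytoskeleton Dye, MitoTracker Red and Annexin V Alexa Fluor 680, with imaging on a CQ1 microscope at 37°C and 5% CO2 after compound addition. Tubulin, mitochondrial-mass and membrane-permeability phenotypes are per cents of healthy-nucleus cells.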
# [1] = 12 h, 1 µM, compound concentration 1 uM, replicate 1
# [2] = 12 h, 1 µM, compound concentration 1 uM, replicate 2
# [3] = 12 h, 10 µM, compound concentration 10 uM, replicate 1
# [4] = 12 h, 10 µM, compound concentration 10 uM, replicate 2
# [5] = 24 h, 1 µM, compound concentration 1 uM, replicate 1
# [6] = 24 h, 1 µM, compound concentration 1 uM, replicate 2
# [7] = 24 h, 10 µM, compound concentration 10 uM, replicate 1
# [8] = 24 h, 10 µM, compound concentration 10 uM, replicate 2
# [9] = 48 h, 1 µM, compound concentration 1 uM, replicate 1
# [10] = 48 h, 1 µM, compound concentration 1 uM, replicate 2
# [11] = 48 h, 10 µM, compound concentration 10 uM, replicate 1
# [12] = 48 h, 10 µM, compound concentration 10 uM, replicate 2
smiles,measurement,setting,value
CC(C)(C)c1ccc(CSc2cnn(C(C)(C)C)c(=O)c2Cl)cc1 [PYRIDABEN],Population Apoptotic (%),[1],51%
same,Population Fragmented Nuclei (%),[1],7%
same,Population Healthy Nuclei (%),[1],78%
same,Population Hoechst High Intensity Objects (%),[1],12%
same,Population Membrane Permeable-Phenotype (%),[1],0%
same,Population Mitochondria Different-Phenotype (%),[1],51%
same,Population Mitotic Cells (%),[1],48%
same,Population Normal (%),[1],87%
same,Population Pyknosed Nuclei (%),[1],14%
same,Population Tubulin-Different-Phenotype (%),[1],34%
same,Total Cell Count,[1],299
same,Population Apoptotic (%),[2],28%
same,Population Fragmented Nuclei (%),[2],6%
same,Population Healthy Nuclei (%),[2],83%
same,Population Hoechst High Intensity Objects (%),[2],8%
same,Population Mitochondria Different-Phenotype (%),[2],63%
same,Population Mitotic Cells (%),[2],71%
same,Population Normal (%),[2],91%
same,Population Pyknosed Nuclei (%),[2],10%
same,Population Tubulin-Different-Phenotype (%),[2],30%
same,Total Cell Count,[2],306
same,Population Apoptotic (%),[3],56%
same,Population Fragmented Nuclei (%),[3],6%
same,Population Healthy Nuclei (%),[3],77%
same,Population Hoechst High Intensity Objects (%),[3],11%
same,Population Membrane Permeable-Phenotype (%),[3],0%
same,Population Mitochondria Different-Phenotype (%),[3],75%
same,Population Mitotic Cells (%),[3],44%
same,Population Normal (%),[3],88%
same,Population Pyknosed Nuclei (%),[3],15%
same,Population Tubulin-Different-Phenotype (%),[3],55%
same,Total Cell Count,[3],359
same,Population Apoptotic (%),[4],62%
same,Population Fragmented Nuclei (%),[4],8%
same,Population Healthy Nuclei (%),[4],74%
same,Population Hoechst High Intensity Objects (%),[4],17%
same,Population Mitochondria Different-Phenotype (%),[4],81%
same,Population Mitotic Cells (%),[4],37%
same,Population Normal (%),[4],82%
same,Population Pyknosed Nuclei (%),[4],16%
same,Population Tubulin-Different-Phenotype (%),[4],38%
same,Total Cell Count,[4],236
same,Population Apoptotic (%),[5],33%
same,Population Fragmented Nuclei (%),[5],7%
same,Population Healthy Nuclei (%),[5],80%
same,Population Hoechst High Intensity Objects (%),[5],9%
same,Population Membrane Permeable-Phenotype (%),[5],0%
same,Population Mitochondria Different-Phenotype (%),[5],37%
same,Population Mitotic Cells (%),[5],66%
same,Population Normal (%),[5],90%
same,Population Pyknosed Nuclei (%),[5],11%
same,Population Tubulin-Different-Phenotype (%),[5],27%
same,Total Cell Count,[5],373
same,Population Apoptotic (%),[6],35%
same,Population Healthy Nuclei (%),[6],83%
same,Population Hoechst High Intensity Objects (%),[6],8%
same,Population Mitochondria Different-Phenotype (%),[6],43%
same,Population Mitotic Cells (%),[6],64%
same,Population Normal (%),[6],91%
same,Population Pyknosed Nuclei (%),[6],8%
same,Population Tubulin-Different-Phenotype (%),[6],22%
same,Total Cell Count,[6],370
same,Population Apoptotic (%),[7],44%
same,Population Fragmented Nuclei (%),[7],7%
same,Population Healthy Nuclei (%),[7],79%
same,Population Hoechst High Intensity Objects (%),[7],10%
same,Population Membrane Permeable-Phenotype (%),[7],0%
same,Population Mitochondria Different-Phenotype (%),[7],68%
same,Population Mitotic Cells (%),[7],55%
same,Population Normal (%),[7],89%
same,Population Pyknosed Nuclei (%),[7],12%
same,Population Tubulin-Different-Phenotype (%),[7],52%
same,Total Cell Count,[7],386
same,Population Apoptotic (%),[8],46%
same,Population Fragmented Nuclei (%),[8],8%
same,Population Healthy Nuclei (%),[8],70%
same,Population Hoechst High Intensity Objects (%),[8],23%
same,Population Mitochondria Different-Phenotype (%),[8],65%
same,Population Mitotic Cells (%),[8],53%
same,Population Normal (%),[8],76%
same,Population Pyknosed Nuclei (%),[8],21%
same,Population Tubulin-Different-Phenotype (%),[8],25%
same,Total Cell Count,[8],252
same,Population Apoptotic (%),[9],19%
same,Population Fragmented Nuclei (%),[9],11%
same,Population Healthy Nuclei (%),[9],80%
same,Population Hoechst High Intensity Objects (%),[9],5%
same,Population Membrane Permeable-Phenotype (%),[9],0%
same,Population Mitochondria Different-Phenotype (%),[9],25%
same,Population Mitotic Cells (%),[9],80%
same,Population Normal (%),[9],94%
same,Population Pyknosed Nuclei (%),[9],7%
same,Population Tubulin-Different-Phenotype (%),[9],14%
same,Total Cell Count,[9],585
same,Population Apoptotic (%),[10],30%
same,Population Fragmented Nuclei (%),[10],9%
same,Population Healthy Nuclei (%),[10],84%
same,Population Hoechst High Intensity Objects (%),[10],4%
same,Population Mitochondria Different-Phenotype (%),[10],21%
same,Population Mitotic Cells (%),[10],69%
same,Population Normal (%),[10],95%
same,Population Pyknosed Nuclei (%),[10],6%
same,Population Tubulin-Different-Phenotype (%),[10],13%
same,Total Cell Count,[10],522
same,Population Apoptotic (%),[11],48%
same,Population Fragmented Nuclei (%),[11],8%
same,Population Healthy Nuclei (%),[11],79%
same,Population Hoechst High Intensity Objects (%),[11],11%
same,Population Membrane Permeable-Phenotype (%),[11],0%
same,Population Mitochondria Different-Phenotype (%),[11],59%
same,Population Mitotic Cells (%),[11],51%
same,Population Normal (%),[11],88%
same,Population Pyknosed Nuclei (%),[11],12%
same,Population Tubulin-Different-Phenotype (%),[11],43%
same,Total Cell Count,[11],424
same,Population Apoptotic (%),[12],64%
same,Population Fragmented Nuclei (%),[12],13%
same,Population Healthy Nuclei (%),[12],71%
same,Population Hoechst High Intensity Objects (%),[12],14%
same,Population Mitochondria Different-Phenotype (%),[12],48%
same,Population Mitotic Cells (%),[12],35%
same,Population Normal (%),[12],85%
same,Population Pyknosed Nuclei (%),[12],14%
same,Population Tubulin-Different-Phenotype (%),[12],28%
same,Total Cell Count,[12],290
